# Assay results: ChEMBL document CHEMBL1275449, “Potent in vitro antifungal activities of naturally occurring acetylenic acids” (Antimicrob Agents Chemother, 2008)
# Active and inactive are the calls of the source. The calls are words filed in the database; no cut-off is given here.
# Columns and labels:
# Aspergillus flavus [1] = experiment: Antifungal activity against Aspergillus flavus ATCC 204304 after 48 h by CLSI method; conditions: ATCC 204304, 48 h
# [2] = tested on: Trichophyton mentagrophytes; experiment: Antifungal activity against Trichophyton mentagrophytes ATCC MYA-4439 by CLSI method; type: functional, organism-based
# Summary of the method: (§1)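 Growth scraped from 1- to 6-week-old potato dextrose slants and filtered through Miracloth. Diluted in 5% Alamar blue-RPMI 1640 (MOPS pH 7.0) to 2.7 × 10⁴ CFU/ml. Eleven twofold dilutions in duplicate. Fluorescence at 544 nm excitation/590 nm emission read before and after 35°C, 5 days. IC50 fitted from percent growth. MIC taken as no detectable growth; MFC from clear or blue wells plated on PD agar.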
# Candida albicans [3] = experiment: Antifungal activity against Candida albicans ATCC 60193 after 48 hrs by CLSI method; type: functional, organism-based; conditions: ATCC 60193, 48 h
# Summary of the method: (§2)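 CLSI broth microdilution. Colonies from 24–72 h SD agar suspended in saline and sized by OD630 standard curve. Inoculum 1.5 × 10³ CFU/ml (final) in RPMI 1640 (0.2% dextrose, 0.03% glutamine, 0.165 M MOPS, pH 7.0). Twofold dilutions (11 levels) from 20% DMSO-saline, in duplicate. 35°C for 48 h, OD530 read before and after. IC50 fitted from % growth. MIC: no detectable growth. MFC: subculture onto SD agar.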
# Candida parapsilosis = experiment: Antifungal activity against Candida parapsilosis ATCC 22019 after 48 hrs by CLSI method; type: functional, organism-based; conditions: Lodderomyces parapsilosis, ATCC 22019, 48 h
# Summary of the method: (§3)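 Yeast suspensions made from 3-5 colonies off 24-72 h SD agar plates in saline. They were diluted by OD630 standard curve in RPMI 1640 (0.2% dextrose, 0.03% glutamine, 0.165 M MOPS, pH 7.0) to 1.5 × 10³ CFU/ml. Twofold dilutions (11 concentrations, 20% DMSO-saline) run in duplicate. OD530 read before and after 35°C, 48 h. Line values are top test concentrations; no-growth endpoints give MIC/MFC.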
# [4] = tested on: Trichophyton mentagrophytes; experiment: Antifungal activity against Trichophyton mentagrophytes ATCC 9533 by CLSI method; type: functional, organism-based
# Summary of the method: as §1
# Aspergillus fumigatus [5] = experiment: Antifungal activity against Aspergillus fumigatus ATCC 204305 after 48 h by CLSI method; conditions: ATCC 204305, 48 h
# Candida albicans [6] = experiment: Antifungal activity against Candida albicans ATCC 90028 after 48 hrs by CLSI method; type: functional, organism-based; conditions: ATCC 90028, 48 h
# Summary of the method: as §2
# Trichophyton rubrum [7] = experiment: Antifungal activity against Trichophyton rubrum ATCC MYA-4438 by CLSI method; type: functional, organism-based
# Summary of the method: as §1
# Aspergillus niger [8] = experiment: Antifungal activity against Aspergillus niger ATCC 16404 at 10.8 uM after 48 hrs by CLSI method; type: functional, organism-based
# Pichia kudriavzevii = experiment: Antifungal activity against Candida krusei ATCC 6258 after 48 hrs by CLSI method; type: functional, organism-based; conditions: ATCC 6258, 48 h
# Summary of the method: (§4)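 Candida inocula came from 24–72-h SD agar colonies suspended in saline. They were diluted by OD630 standard curve into RPMI 1640 (0.2% dextrose, 0.03% glutamine, 0.165 M MOPS, pH 7.0) to 1.5 × 10³ CFU/ml. Compounds were run as 11 twofold dilutions in 20% DMSO-saline, in duplicate, at 35°C for 48 h, with OD530 read before and after. Percent growth at the top concentration, IC50, MIC, and MFC (SD agar plating) were derived.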
# Candida albicans [9] = experiment: Antifungal activity against Fluconazole resistant Candida albicans clinical isolate 1 after 48 hrs by CLSI method; type: functional, organism-based
# Summary of the method: as §2
# Candida albicans [10] = experiment: Antifungal activity against Candida albicans ATCC 14053 after 48 hrs by CLSI method; type: functional, organism-based; conditions: ATCC 14053, 48 h
# Summary of the method: as §2
# Candida albicans [11] = experiment: Antifungal activity against Candida albicans ATCC 32354 after 48 hrs by CLSI method; type: functional, organism-based; conditions: ATCC 32354, 48 h
# Summary of the method: as §2
# Cryptococcus neoformans [12] = experiment: Antifungal activity against Cryptococcus neoformans ATCC 90113 after 72 hrs by CLSI method; type: functional, organism-based; conditions: ATCC 90113, 72 h
# Summary of the method: (§5)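 SD broth replaced RPMI because growth in RPMI was poor; other CLSI conditions were kept. Inoculum was 1.5 × 10³ CFU/ml from colonies on SD agar, checked by plating. Twofold serial dilutions (11 concentrations) in 20% DMSO-saline were tested in duplicate. OD530 was read before and after incubation at 35°C for 72 h. Percent growth gave IC50; the MIC is the lowest concentration with no detectable growth.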
# Aspergillus niger [13] = experiment: Antifungal activity against Aspergillus niger ATCC 16404 after 48 h by CLSI method; conditions: ATCC 16404, 48 h
# Nakaseomyces glabratus = experiment: Antifungal activity against Candida glabrata ATCC 90030 after 48 hrs by CLSI methodCandida glabrata; type: functional, organism-based; conditions: ATCC 90030, 48 h
# Summary of the method: as §4
# Trichophyton rubrum [14] = experiment: Antifungal activity against Trichophyton rubrum ATCC 10218 by CLSI method; type: functional, organism-based
# Summary of the method: as §1
# Cryptococcus neoformans [15] = experiment: Antifungal activity against Cryptococcus neoformans ATCC 66031 after 72 hrs by CLSI method; type: functional, organism-based; conditions: ATCC 66031, 72 h
# Summary of the method: as §5
# Aspergillus fumigatus [16] = experiment: Antifungal activity against Aspergillus fumigatus ATCC 90906 after 48 h by CLSI method; conditions: ATCC 90906, 48 h
# Candida tropicalis = experiment: Antifungal activity against Candida tropicalis ATCC 750 after 48 hrs by CLSI method; type: functional, organism-based; conditions: ATCC 750, 48 h
# Summary of the method: as §3
# Aspergillus flavus [17] = experiment: Antifungal activity against Aspergillus flavus ATCC 204304 at 10.8 uM after 48 hrs by CLSI method; type: functional, organism-based
# Candida albicans [18] = experiment: Antifungal activity against Candida albicans ATCC 200955 after 48 hrs by CLSI method; type: functional, organism-based; conditions: ATCC 200955, 48 h
# Summary of the method: as §2
# Candida albicans [19] = experiment: Antifungal activity against Fluconazole resistant Candida albicans clinical isolate 17 after 48 hrs by CLSI method; type: functional, organism-based
# Summary of the method: as §2
smiles,measurement,setting,value
C[C@@H]1[C@H](O)[C@@H](C)/C=C/C=C/C=C/C=C/C=C/C=C/C=C/[C@H](O[C@@H]2O[C@H](C)[C@@H](O)[C@H](N)[C@@H]2O)C[C@@H]2O[C@](O)(C[C@@H](O)C[C@@H](O)[C@H](O)CC[C@@H](O)C[C@@H](O)CC(=O)O[C@H]1C)C[C@H](O)[C@H]2C(=O)O [AMPHOTERICIN B],IC50,Aspergillus flavus [1],1500 nM
same,MIC,Aspergillus flavus [1],2.7 µM
same,IC50,[2],900 nM
same,MFC,[2],1.4 µM
same,MIC,[2],1.4 µM
same,IC50,Candida albicans [3],200 nM
same,MFC,Candida albicans [3],1.4 µM
same,MIC,Candida albicans [3],1 µM
same,IC50,Candida parapsilosis,300 nM
same,MFC,Candida parapsilosis,5.4 µM
same,MIC,Candida parapsilosis,2 µM
same,IC50,[4],600 nM
same,MFC,[4],2.7 µM
same,MIC,[4],2 µM
same,IC50,Aspergillus fumigatus [5],1200 nM
same,MFC,Aspergillus fumigatus [5],10.8 µM
same,MIC,Aspergillus fumigatus [5],2 µM
same,MFC,Candida albicans [6],1.4 µM
same,MIC,Candida albicans [6],1 µM
same,IC50,Trichophyton rubrum [7],600 nM
same,MFC,Trichophyton rubrum [7],5.4 µM
same,MIC,Trichophyton rubrum [7],1.4 µM
same,Activity,Aspergillus niger [8],inactive
same,MFC,Pichia kudriavzevii,2.7 µM
same,MIC,Pichia kudriavzevii,2 µM
same,IC50,Candida albicans [9],200 nM
same,MFC,Candida albicans [9],1.4 µM
same,MIC,Candida albicans [9],1 µM
same,MFC,Candida albicans [10],1.4 µM
same,MIC,Candida albicans [10],1 µM
same,MFC,Candida albicans [11],1.4 µM
same,MIC,Candida albicans [11],1 µM
same,IC50,Cryptococcus neoformans [12],300 nM
same,MFC,Cryptococcus neoformans [12],0.7 µM
same,MIC,Cryptococcus neoformans [12],0.7 µM
same,IC50,Aspergillus niger [13],900 nM
same,MIC,Aspergillus niger [13],2 µM
same,IC50,Nakaseomyces glabratus,400 nM
same,MFC,Nakaseomyces glabratus,1.4 µM
same,MIC,Nakaseomyces glabratus,1.4 µM
same,IC50,Trichophyton rubrum [14],600 nM
same,MFC,Trichophyton rubrum [14],1.4 µM
same,MIC,Trichophyton rubrum [14],1.4 µM
same,IC50,Cryptococcus neoformans [15],80 nM
same,MFC,Cryptococcus neoformans [15],0.34 µM
same,MIC,Cryptococcus neoformans [15],0.34 µM
same,IC50,Aspergillus fumigatus [16],900 nM
same,MFC,Aspergillus fumigatus [16],2.7 µM
same,MIC,Aspergillus fumigatus [16],1.4 µM
same,IC50,Candida tropicalis,300 nM
same,MFC,Candida tropicalis,1.4 µM
same,MIC,Candida tropicalis,1 µM
same,Activity,Aspergillus flavus [17],inactive
same,IC50,Candida albicans [18],600 nM
same,MFC,Candida albicans [18],2.7 µM
same,MIC,Candida albicans [18],2.7 µM
same,IC50,Candida albicans [19],200 nM
same,MFC,Candida albicans [19],1.4 µM
same,MIC,Candida albicans [19],1 µM
